Assay outcomes from PubChem.
The list is not random: actives were taken first. Their share in the collection is about 5.2%.
EBNA-1 inh – blocks EBNA-1 binding to DNA; EBNA-1 DNA binding, fluorescence polarization; inhibition, % at 14.8 µM; hit rate 0.34% among 300,000; in the data active means inhibition above about 28%
ALR inh – blocks human ALR sulfhydryl oxidase activity; P55789; purified ALR, DTT oxidation, H2O2 HRP-luminol luminescence; inhibition, % (test concentration not listed); hit rate 3.8% among 290,000;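 active means mean replicate inhibition above about 79%, with every replicate also reaching it, limit read from the data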
Target sequence (P55789 whole entry, looked up): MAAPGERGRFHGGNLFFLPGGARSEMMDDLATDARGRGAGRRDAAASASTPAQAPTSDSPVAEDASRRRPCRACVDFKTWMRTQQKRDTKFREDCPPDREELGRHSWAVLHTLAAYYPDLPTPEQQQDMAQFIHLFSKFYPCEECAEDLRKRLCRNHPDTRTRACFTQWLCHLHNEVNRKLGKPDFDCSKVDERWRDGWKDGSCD
HCV core dimer – HCV core protein dimerization inhibition; TR-FRET GST/Flag-core106 dimerization, 1536-well; inhibition, % at 5 µM; hit rate 0.33% among 300,000; AID 1899;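 active means inhibition above the mean of all tested compounds plus 3 SD, set per screening campaign, cut at about 45% in these data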
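Test system: GST/Flag-tagged HCV core106 proteins; Medium: KF-containing HEPES buffer, pH 7.45, DTT, CHAPS, BSA; Times: compound-protein-antibody incubation 4 h at 22.5 °C; Detection: TR-FRET 671 and 617 nm emission; Benchmarks: wells lacking GST-core106 and wells with excess unlabelled core106.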
HCV NS3 hel inh – blocks Hepatitis C virus NS3 helicase unwinding | NS3 helicase DNA unwinding, Cy5 molecular beacon fluorescence | inhibition, % at 10.9 µM | hit rate 0.56% among 290,000 | AID 1800;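 active means inhibition above the mean of all tested compounds plus 3 SD, set per campaign, cut at about 35% in these data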;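 further: 0% = DMSO wells and 100% = thioflavine S control wells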
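Test system: hepatitis C virus NS3 helicase domain fragment enzyme. Also added: annealed dual-labelled DNA beacon duplex, ATP-started. Timing: 60 min unwinding reaction at 25 °C after ATP addition. Technique: Cy5 fluorescence. Measure: % inhibition of unwinding.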
ZTA DNA inh – counter-screen for EBNA-1 inhibitors: inhibitors of Epstein-Barr virus ZTA; hit rate 0.15% among 320,000; P03206; inhibition, % at 11 µM; ZTA-DNA binding, fluorescence polarization; in the data active means inhibition above about 33%
Target sequence (P03206 whole entry, looked up): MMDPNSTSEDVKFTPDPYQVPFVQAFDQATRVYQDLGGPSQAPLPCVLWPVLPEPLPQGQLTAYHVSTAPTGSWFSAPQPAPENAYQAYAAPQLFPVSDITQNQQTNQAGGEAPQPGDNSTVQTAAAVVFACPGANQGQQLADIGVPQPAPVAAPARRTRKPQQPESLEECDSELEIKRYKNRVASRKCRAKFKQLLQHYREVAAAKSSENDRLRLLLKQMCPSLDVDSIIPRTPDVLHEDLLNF
PfM18AAP inh – PfM18AAP enzyme inhibition | inhibition, % at 7.35 µM | AID 1822 | recombinant PfM18AAP, H-Glu-NHMec fluorogenic cleavage | hit rate 1.2% among 290,000;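 active means inhibition above the campaign mean inhibition over all tested compounds plus 3 SD, cut at about 28% in these data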;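 further: 0% = plate median of test compound wells and 100% = 2 mM ZnCl2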
The depositor's hits bear a star; . = no result given.

SMILES	EBNA-1 inh	ALR inh	HCV core dimer	HCV NS3 hel inh	ZTA DNA inh	PfM18AAP inh
CC(C(=O)Nc1ccc(C(N)=O)cc1)N1C(=O)c2ccccc2S1(=O)=O (stereo not drawn)	-4.2	4.0	-6.4	.	-14.9	.
O=C(O)c1ccc(-n2cccc2/C=N\NC(=O)c2cc3cc(Br)ccc3o2)cc1	8.9	86.8*	10.9	22.8	18.2	-1.5
O=C(O)COc1ccccc1/C=C1\C(=O)Nc2ccc(Br)cc21	8.6	97.6*	0.1	7.7	11.7	24.4
CCCCc1cc(=O)oc2c(CN(C)C)c(O)ccc12	-4.5	93.8*	1.9	0.0	-17.0	2.0
O=C(c1ccc(Br)c(S(=O)(=O)N2CCCCC2)c1)N1CCCCC1	4.0	2.1	7.1	-0.3	-5.9	-4.8
Oc1ccc(/C=N/Nc2cccc3cccnc23)c(O)c1	13.6	83.7*	-26.3	14.6	2.3	24.3
Cc1ccccc1S(=O)(=O)Oc1cccc2c(O)cccc12	-0.4	98.9*	29.1	12.4	-5.6	4.8
Oc1ccc(/C=N/Nc2ncc(Br)cn2)c(O)c1	-6.4	26.3	-15.1	5.8	-13.9	51.7*
CS(=O)(=O)n1nc(OC(=O)c2cccs2)cc1N	-10.0	89.1*	-1.9	-3.4	5.3	-6.6
Cc1ccc(CS(=O)Cc2ccc(C(=O)N3CCN(c4ccc(F)cc4)CC3)o2)cc1 (stereo not drawn)	2.3	38.9	3.0	6.0	-10.7	-5.4
CCOc1cc(N2CCOCC2)c(OCC)cc1NC(=O)COC(=O)CCn1c(C)csc1=O	-5.9	.	-5.8	.	-24.7	.
COc1ccc(S(=O)(=O)NCC2CCCN(C(=O)CCSC)C2)cc1 (stereo not drawn)	-6.3	.	4.2	7.6	1.7	0.7
O=C(/C=C/c1ccco1)NC(=S)Nc1cccc(-c2nc3ccccc3s2)c1	-7.6	4.7	51.9*	23.5	-3.2	0.9
CC(=O)Nc1ccc(NC(=O)c2ccc3c(c2)CCN3S(C)(=O)=O)cc1	-10.5	-5.4	-1.1	5.3	-3.9	1.9
Nc1ccc(NC(=O)NC2CCCCC2)cc1	-3.0	99.1*	-4.3	-8.3	-0.3	-2.0
CCOC(=O)CN1CCc2c(C)nc3c(-c4ccc(OC)c(OC)c4)cnn3c21	-10.0	83.5*	-22.2	0.0	3.5	-5.3
COc1cccc(/C=N/NC(=O)CC2C(=O)NN=C2C)c1O (stereo not drawn)	2.8	97.0*	-3.3	1.7	4.4	9.9
N#Cc1cccc(S(=O)(=O)NCC(=O)OCC(=O)NCc2ccccc2)c1	.	.	.	.	-6.4	.
CN(C)c1ccc(/C=N/NC(=O)c2ccc3c(c2)OCO3)cc1	.	97.5*	.	3.3	.	3.8
CN(C)NC(=O)c1ccsc1NC(=O)c1ccc(S(=O)(=O)N2CCCC2)cc1	-3.2	86.8*	-1.3	-5.9	-6.0	1.5
CCN(CC(=O)Nc1cccc(OC)c1)CC(=O)Nc1ccc(C)cc1Cl	0.6	1.8	-12.8	-5.1	10.1	2.0
Cc1nn(-c2ccccc2)c(C)c1NC(=O)COC(=O)c1cccc(OC(F)F)c1	8.9	-1.9	-2.9	.	-7.7	.
c1ccc(OCc2nnc3sc(C4COc5ccccc5O4)nn23)cc1 (stereo not drawn)	-5.3	-7.9	51.1*	11.6	16.0	0.8
CN(Cc1ccc(Cl)c(Cl)c1)C(=O)C1=CC=CN2CCS(=O)(=O)N=C12	.	-2.4	.	.	-15.9	.
CCc1ccc(O)c(N=Cc2ccccc2O)c1	8.0	73.9	-7.0	9.9	8.0	24.1
SMILES	EBNA-1 inh	ALR inh	HCV core dimer	HCV NS3 hel inh	ZTA DNA inh	PfM18AAP inh
Cc1cc(C)nc(N/N=C/c2ccco2)n1	5.2	3.5	-0.5	-0.6	0.7	21.5
COc1cc(/C=C(\C#N)C(=O)NCc2cccs2)ccc1O	3.7	99.5*	-6.2	3.6	3.8	3.6
CC1Oc2cc3oc4c(O)c(O)ccc4c(=O)c3c(O)c2C1(C)C (stereo not drawn)	-1.6	98.1*	-4.0	.	7.2	.
N#CCC(=O)Nc1ccc(C(=O)NCc2ccccn2)cc1	-9.0	98.7*	3.2	-2.7	-20.0	-13.3
CCOc1c(Br)cc(CNC2CCCCCCC2)cc1OC	-16.4	-2.2	4.3	-12.1	1.0	3.4
COc1cc(C(=O)Nc2ccncc2)cc(OC)c1OC	2.6	-4.1	1.2	3.6	14.8	6.0
CCn1nnc(-c2ccccc2NC(=O)c2ccc(-n3cnnn3)cc2)n1	4.2	-3.1	-4.4	0.6	2.7	4.5
